This is an account of results in PMC8985159 (RSC Chemical Biology, 2022).

Where two headings read alike, the source gives them in different places.

Experiment [1] deals with T1, Sirt2_56-356 (Homo sapiens, UniProt Q8IXJ6).
T1 sequence (Q8IXJ6 56-356): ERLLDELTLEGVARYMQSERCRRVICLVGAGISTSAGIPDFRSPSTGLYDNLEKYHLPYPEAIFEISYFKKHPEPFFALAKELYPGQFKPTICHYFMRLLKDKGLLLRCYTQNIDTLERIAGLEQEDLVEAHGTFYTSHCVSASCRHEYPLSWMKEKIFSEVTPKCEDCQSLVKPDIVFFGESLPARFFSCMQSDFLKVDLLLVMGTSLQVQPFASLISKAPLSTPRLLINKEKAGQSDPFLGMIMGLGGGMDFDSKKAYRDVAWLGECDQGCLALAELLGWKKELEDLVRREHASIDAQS
Nature of the experiment: Sirtuin deacetylation activity assay. The format is biochemical.

For another experiment, the target named is T2, Sirt1_134-747 (Homo sapiens, UniProt Q96EB6).
T2 sequence (Q96EB6 134-747): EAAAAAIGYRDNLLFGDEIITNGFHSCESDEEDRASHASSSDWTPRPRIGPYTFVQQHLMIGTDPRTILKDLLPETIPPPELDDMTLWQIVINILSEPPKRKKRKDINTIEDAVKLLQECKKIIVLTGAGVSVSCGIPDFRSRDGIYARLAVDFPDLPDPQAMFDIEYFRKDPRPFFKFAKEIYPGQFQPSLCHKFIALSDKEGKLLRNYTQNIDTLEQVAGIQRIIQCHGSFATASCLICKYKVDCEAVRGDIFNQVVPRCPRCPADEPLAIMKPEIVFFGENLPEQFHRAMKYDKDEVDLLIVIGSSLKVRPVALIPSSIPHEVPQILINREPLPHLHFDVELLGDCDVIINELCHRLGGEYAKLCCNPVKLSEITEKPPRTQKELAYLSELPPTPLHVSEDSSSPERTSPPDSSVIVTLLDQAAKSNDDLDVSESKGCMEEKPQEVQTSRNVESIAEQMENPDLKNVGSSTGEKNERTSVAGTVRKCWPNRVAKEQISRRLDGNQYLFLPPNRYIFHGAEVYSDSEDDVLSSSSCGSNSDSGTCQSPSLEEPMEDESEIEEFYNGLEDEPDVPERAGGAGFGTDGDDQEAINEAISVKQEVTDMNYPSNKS
Put plainly: Sirtuin deacetylation activity assay. In kind it is biochemical.

The target in a further experiment is T3, Sirt3_118-395 (Homo sapiens, UniProt Q9NTG7).
T3 sequence (Q9NTG7 118-395): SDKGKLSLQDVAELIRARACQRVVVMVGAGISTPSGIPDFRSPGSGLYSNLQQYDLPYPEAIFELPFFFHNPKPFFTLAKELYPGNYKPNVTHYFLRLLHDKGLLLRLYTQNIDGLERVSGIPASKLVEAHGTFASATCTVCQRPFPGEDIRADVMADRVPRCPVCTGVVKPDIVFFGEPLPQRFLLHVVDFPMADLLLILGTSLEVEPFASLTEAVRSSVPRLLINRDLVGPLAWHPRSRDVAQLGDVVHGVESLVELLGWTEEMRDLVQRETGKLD
Nature of the experiment: Sirtuin deacetylation activity assay. The format is biochemical.

The target of experiment [2] is T1, Sirt2_56-356. Nature of the experiment: Sirt2 demyristoylation activity assay. The format is biochemical.
The target of the next experiment is human recombinant HDAC1 (Homo sapiens, UniProt Q13547). Nature of the experiment: HDAC1 activity assay. In kind it is biochemical. The gist of the method:
(§1)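 Enzyme was incubated with serially diluted test compound in DMSO and ZMAL (added from a 126 μM solution) for 90 min at 37 °C. Stop solution (33 μM trichostatin A, 6 mg/mL trypsin) was added, followed by 30 min at 37 °C. Fluorescence read at Ex 390 / Em 460 nm.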

Another experiment has as its target T4, human recombinant HDAC6 (Homo sapiens, UniProt Q9UBN7).
T4 sequence (Q9UBN7 1-1215): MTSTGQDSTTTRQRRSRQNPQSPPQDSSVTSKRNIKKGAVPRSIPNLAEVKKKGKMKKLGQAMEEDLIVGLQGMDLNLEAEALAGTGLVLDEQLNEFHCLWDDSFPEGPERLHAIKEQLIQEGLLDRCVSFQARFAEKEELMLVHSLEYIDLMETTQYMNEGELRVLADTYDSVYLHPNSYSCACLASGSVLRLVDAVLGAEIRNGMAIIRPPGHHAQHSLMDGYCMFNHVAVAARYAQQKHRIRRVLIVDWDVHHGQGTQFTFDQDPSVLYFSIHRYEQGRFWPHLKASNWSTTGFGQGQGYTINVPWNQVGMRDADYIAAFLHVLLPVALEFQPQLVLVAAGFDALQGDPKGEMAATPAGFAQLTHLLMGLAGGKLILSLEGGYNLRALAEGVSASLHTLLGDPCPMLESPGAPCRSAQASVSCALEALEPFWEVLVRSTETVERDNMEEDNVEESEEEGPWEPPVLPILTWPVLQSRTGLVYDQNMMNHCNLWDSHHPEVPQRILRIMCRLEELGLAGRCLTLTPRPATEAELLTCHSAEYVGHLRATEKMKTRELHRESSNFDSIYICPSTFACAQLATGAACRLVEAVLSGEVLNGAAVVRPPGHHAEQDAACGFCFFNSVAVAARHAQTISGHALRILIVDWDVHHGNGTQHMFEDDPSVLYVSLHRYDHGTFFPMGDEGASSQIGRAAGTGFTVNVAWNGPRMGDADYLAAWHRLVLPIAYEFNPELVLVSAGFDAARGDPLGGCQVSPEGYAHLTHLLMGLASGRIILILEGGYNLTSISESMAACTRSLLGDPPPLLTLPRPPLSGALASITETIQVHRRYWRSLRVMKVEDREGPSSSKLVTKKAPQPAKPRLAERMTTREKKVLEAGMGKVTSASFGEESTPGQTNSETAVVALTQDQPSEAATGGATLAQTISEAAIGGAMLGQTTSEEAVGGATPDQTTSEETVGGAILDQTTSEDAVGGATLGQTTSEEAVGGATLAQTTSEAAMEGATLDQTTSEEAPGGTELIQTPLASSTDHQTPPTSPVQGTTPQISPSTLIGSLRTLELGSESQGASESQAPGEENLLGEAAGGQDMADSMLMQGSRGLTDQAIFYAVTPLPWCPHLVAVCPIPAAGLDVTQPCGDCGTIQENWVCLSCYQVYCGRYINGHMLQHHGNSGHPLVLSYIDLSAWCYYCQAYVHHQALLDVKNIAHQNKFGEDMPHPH
Nature of the experiment: HDAC6 activity assay. The format is biochemical. The gist of the method:
as §1

For experiment [3], the target named is T5, N-terminally labelled Nluc-Sirt2 fusion protein (Homo sapiens, UniProt Q8IXJ6).
T5 sequence (Q8IXJ6 50-356): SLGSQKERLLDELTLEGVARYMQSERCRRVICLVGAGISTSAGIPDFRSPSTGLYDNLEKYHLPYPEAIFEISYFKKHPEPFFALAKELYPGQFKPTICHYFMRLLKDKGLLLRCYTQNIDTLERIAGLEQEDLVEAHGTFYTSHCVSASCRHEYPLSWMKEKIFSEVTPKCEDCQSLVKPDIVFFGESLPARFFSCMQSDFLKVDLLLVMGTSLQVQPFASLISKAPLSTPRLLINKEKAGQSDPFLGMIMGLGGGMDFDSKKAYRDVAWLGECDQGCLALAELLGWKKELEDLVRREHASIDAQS
Put plainly: NanoBRET assay, N-terminal Nluc-Sirt2 fusion in HEK293T cells.

Experiment [4] has as its target T6, Sirt2 (Homo sapiens, UniProt Q8IXJ6).
T6 sequence (Q8IXJ6 56-356): T1 sequence (Q8IXJ6 56-356)
Conditions: read-out: In vitro Sirt2 activity assay IC50; cited from earlier work.

The subject of experiment [5] is α-tubulin acetylation in PC-3M-luc cells. Nature of the experiment: Acetylation levels of α-tubulin by immunofluorescence. The format is cell-based, human. Particulars: 20 μM, 5 hours. The gist of the method:
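PC-3M-luc cells were plated at 20 000 per well, incubated overnight at 37 °C and 5% CO2, then exposed to 20 μM test compound for 5 h. They were fixed in 4% PFA for 8–10 min at RT and extracted with PBS/0.1% Triton X-100. Blocking used PBS/0.1% Triton/5% FCS. […] Read-out was immunofluorescence microscopy.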

Experiment [6] addresses T1, Sirt2_56-356. Nature of the experiment: Fluorescence polarization assay. In kind it is binding. (In general: In fluorescence polarisation assays a small probe gives low polarisation when free and higher when bound to something large.)
The target in experiment [7] is T6, Sirt2. Nature of the experiment: Determination of kinetic parameters for ZMAL and ZMML. The format is biochemical. Particulars: substrate of Sirt2; mean ± SD (n = 3).
The next experiment deals with PC-3M-luc cells. Nature of the experiment: Migration assay. In kind it is cell-based, human. Particulars: Homo sapiens, read-out: migration inhibition.
Setting [8] is: In vitro Sirt2 activity assay IC50, Table 2.
The mark [9] stands for this setting: tracer 13 2 μM, HEK293T, 2 h, mean ± SD.

human recombinant HDAC1, sequence (Q13547 whole entry): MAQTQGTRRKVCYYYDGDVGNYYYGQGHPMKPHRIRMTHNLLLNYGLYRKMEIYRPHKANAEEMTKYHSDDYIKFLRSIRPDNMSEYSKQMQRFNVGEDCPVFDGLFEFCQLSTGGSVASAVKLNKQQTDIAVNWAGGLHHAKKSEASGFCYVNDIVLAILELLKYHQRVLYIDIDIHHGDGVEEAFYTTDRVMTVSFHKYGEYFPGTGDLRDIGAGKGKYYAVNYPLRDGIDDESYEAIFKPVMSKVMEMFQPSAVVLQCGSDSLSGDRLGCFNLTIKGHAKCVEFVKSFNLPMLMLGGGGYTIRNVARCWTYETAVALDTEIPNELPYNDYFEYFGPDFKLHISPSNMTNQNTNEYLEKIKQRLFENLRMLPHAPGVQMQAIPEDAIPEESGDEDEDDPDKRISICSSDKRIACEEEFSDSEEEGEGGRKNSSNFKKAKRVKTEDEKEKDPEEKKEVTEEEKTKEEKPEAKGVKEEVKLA

On to `Cc1cc(C)nc(SCC(=O)Nc2ncc(Cc3cccc(OCc4cn(Cc5ccccc5C)nn4)c3)s2)n1` [Compound 8], for which the 50% inhibitory concentration (IC50) (usually the concentration needed to halve the response being measured) on Sirt2_56-356 [1] (setting [8]) is 0.16 ± 0.02 µM; against Sirt1_134-747, above 100 µM; against Sirt3_118-395, above 100 µM; at Sirt2_56-356 [2], 3.9 ± 0.2 µM; on human recombinant HDAC1, above 100 µM; at human recombinant HDAC6, above 100 µM. In experiment [3], the IC50 was determined as 1 ± 0.05 µM.
Consider `O=C(NCc1cccnc1)c1ccc2c(c1)C1C3CCC(C3)C1C(c1ccccc1)N2` (stereo not shown) [AEM2, reference compound], for which the IC50 is 3.8 µM at Sirt2 [4] and 5.2 ± 0.2 µM in experiment [3] (read-out: NanoBRET assay IC50, tracer 13 2 μM, HEK293T, 2 h, mean ± SD).
On to `COCCn1cc(COc2cccc(Cc3cnc(NC(=O)CSc4nc(-c5ccccc5)cc(-c5ccccc5)n4)s3)c2)nn1` [Compound 7], for which the “acetylation levels of α-tubulin” value in [5] is listed as “Only weak effects”. Moreover, the IC50 at Sirt2_56-356 [1] (Sirt2 Deacet. IC50, mean ± SD) is 620 ± 72 µM; against Sirt1_134-747, above 100 µM; against Sirt3_118-395, above 100 µM; at Sirt2_56-356 [2] it was above 100 µM; at human recombinant HDAC1 it was above 100 µM; at human recombinant HDAC6, above 100 µM. In addition, at Sirt2_56-356 [1] (Sirt2 deacetylation), the “decreased potency compared to the positive control SirReal2” value is on record as “more than 1000 fold”. The “NanoBRET assay IC50” value in [3] (setting [9]) was “did not detect cellular Sirt2 binding”. For the same molecule, the “Sirt2 binding in the FP assay compared to SirReal2 (in words)” value at Sirt2_56-356 [6] was “weaker binding”.
On to `CCCCCCCCCCCCCC(=O)NCCCCC(NC(=O)OCc1ccccc1)C(=O)Nc1ccc2c(C)cc(=O)oc2c1` (stereo not shown) [ZMML], for which, at Sirt2 [7], the Michaelis-Menten constant (Km) (in general, the substrate concentration at which the rate is half of its maximum) worked out at 6.7 ± 1 µM.
On to `CCCCCCCC(=O)Nc1ncc(Cc2cccc(OCc3cn(CCOC)nn3)c2)s1` [Compound 5], for which the half-maximal inhibitory concentration (IC50) on Sirt2_56-356 [1] (Sirt2 Deacet. IC50, mean ± SD) is 0.46 ± 0.21 µM; on Sirt1_134-747, above 100 µM; against Sirt3_118-395 it was above 100 µM; on human recombinant HDAC1 it was above 100 µM; at human recombinant HDAC6, above 100 µM. Further, the inhibition at 10 µM in the experiment on PC-3M-luc cells stood at 35%. The inhibition at 20 µM at Sirt2_56-356 [2] (read-out: Sirt2 Demyr. percentage of inhibition) is 23.2%. Further, the “NanoBRET assay IC50” value in experiment [3] (setting [9]) is listed as “did not detect cellular Sirt2 binding”. Further, on Sirt2_56-356 [6], the “Sirt2 binding in the FP assay compared to SirReal2 (in words)” value was “weaker binding”.
Consider `Cc1ccc(Cn2cc(COc3cccc(Cc4cnc(NC(=O)CSc5nc(C)cc(C)n5)s4)c3)nn2)cc1` [Compound 9], for which the IC50 was 0.17 ± 0.02 µM against Sirt2_56-356 [1] (setting [8]); above 100 µM on Sirt1_134-747; above 100 µM on Sirt3_118-395; 2 ± 0.3 µM on Sirt2_56-356 [2]; above 100 µM on human recombinant HDAC1; above 100 µM on human recombinant HDAC6. The IC50 in [3] was found to be 0.4 ± 0.02 µM.
Regarding `CC(=O)NCCCCC(NC(=O)OCc1ccccc1)C(=O)Nc1ccc2c(C)cc(=O)oc2c1` (stereo not shown) [ZMAL, Z-(Ac)Lys-AMC], the Km at Sirt2 [7] was 510 ± 95 µM.
